Calls of active or inactive are those of the source. No cut-off for these calls is given here.
Assays:
[1] = tested on: MGC-803; assay: Antiproliferative activity against human MGC803 cells after 72 hrs by MTT assay; assay type: functional, cell-based; details: MGC-803, 72 h
Outline: (§1)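 MGC-803 and MCF-7 cells grown in DMEM (MCF-7 with 1× NEAA); Bel-7402 and K562 grown in RPMI 1640; all media with 10% FBS. Cells seeded at 3500/well, pre-incubated 24 h, then exposed to compounds in fresh medium (DMSO ≤0.25%) for 72 h at 37 °C. MTT read-out at 570 nm. Quadruplicate wells, repeated three times; means ± SD (n = 3).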

[2] = tested on: Bel-7402; assay: Antiproliferative activity against human Bel7402 cells after 72 hrs by MTT assay; assay type: functional, cell-based; details: Bel-7402, 72 h; outline: as §1
[3] = tested on: MCF7; assay: Antiproliferative activity against human MCF7 cells after 72 hrs by MTT assay; assay type: functional, cell-based; details: MCF7, 72 h; outline: as §1
[4] = tested on: K562; assay: Antiproliferative activity against human K562 cells after 72 hrs by MTT assay; assay type: functional, cell-based; details: K562, 72 h; outline: as §1
[5] = tested on: KB 3-1; assay: Antiproliferative activity against human KB-3-1 cells after 48 hrs by MTT assay; assay type: functional, cell-based; details: KB 3-1, 48 h
Outline: (§2)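 Colorimetric MTT assay. KB-3-1, NCI-H460 and Bel-7404 cells were seeded at 4000 cells/well; resistant KB/CP4, NCI-H460/MX20 and Bel-7404/CP20 were seeded at 7000 cells/well. Cells were pre-incubated 24 h at 37 °C, 5% CO2, then exposed to a compound concentration series for 48 h with DMSO ≤0.25%. Absorbance read at 570 nm. Quadruplicate wells, three repeats; means ± SD.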

[6] = Antiproliferative activity against human KB/CP4 cells after 48 hrs by MTT assay; assay type: functional, cell-based; details: KB/CP4, 48 h; outline: as §2
[7] = tested on: NCI-H460; assay: Antiproliferative activity against human NCI-H460 cells after 48 hrs by MTT assay; assay type: functional, cell-based; details: NCI-H460, 48 h; outline: as §2
[8] = Antiproliferative activity against human NCI-H460/MX20 cells after 48 hrs by MTT assay; assay type: functional, cell-based; details: NCI-H460/MX20, 48 h; outline: as §2
[9] = tested on: BEL-7404 tumor cell line; assay: Antiproliferative activity against human Bel7404 cells after 48 hrs by MTT assay; assay type: functional, cell-based; details: BEL-7404, 48 h; outline: as §2
[10] = Antiproliferative activity against human BEL7404/CP20 cells after 48 hrs by MTT assay; assay type: functional, cell-based; details: BEL7404/CP20, 48 h; outline: as §2
[11] = Selectivity ratio of IC50 for human KB/CP4 cells to IC50 for human KB-3-1 cells
[12] = tested on: MCF7; assay: Cytotoxicity against human MCF7 cells at 10 to 50 uM after 24 hrs by LDH assay; assay type: functional, cell-based
Outline: (§3)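 Membrane integrity assay on MCF-7 and Bel-7402 cells seeded at ~5 × 10^3 per well for 24 h, then given compounds at 10, 20 or 50 μM. Culture medium collected and assayed with CytoTox-ONE LDH reagent for 10 min, followed by stop solution. Fluorescence read at Ex 560/Em 590 nm. Expressed as percentage of unstimulated cells.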

[13] = tested on: Bel-7402; assay: Cytotoxicity against human Bel7402 cells at 10 to 50 uM after 24 hrs by LDH assay; assay type: functional, cell-based; outline: as §3

SMILES | IC50 [1] [µM] | IC50 [2] [µM] | IC50 [3] [µM] | IC50 [4] [µM] | IC50 [5] [µM] | IC50 [6] [µM] | IC50 [7] [µM] | IC50 [8] [µM] | IC50 [9] [µM] | IC50 [10] [µM] | Ratio IC50 [11] | Activity [12] | Activity [13]
C=C1C(=O)[C@]23[C@H](OC(=O)C4CCCCC4)[C@H]1CC[C@H]2[C@]12C=CCC(C)(C)[C@H]1[C@H](O)[C@]3(O)OC2 | 3.6 | 4.06 | 5.83 | 3.22 | – | – | – | – | – | – | – | – | –
C=C1C(=O)[C@]23[C@H](OC(=O)/C=C/c4cc(OC)c(OC)c(OC)c4)[C@H]1CC[C@H]2[C@]12C=CCC(C)(C)[C@H]1[C@H](O)[C@]3(O)OC2 | 3.91 | 2.44 | 2.36 | 0.55 | – | – | – | – | – | – | – | – | –
C=C1C(=O)[C@]23[C@H](OC(=O)/C=C/c4ccccc4OC)[C@H]1CC[C@H]2[C@]12C=CCC(C)(C)[C@H]1[C@H](O)[C@]3(O)OC2 | 2.46 | 2.22 | 0.82 | 0.43 | 8.31 | 4.61 | 5.31 | 5.53 | 6.06 | 6.87 | <1 | – | –
C=C1C(=O)[C@]23[C@H](OC(=O)/C=C/c4ccc(OC)cc4)[C@H]1CC[C@H]2[C@]12C=CCC(C)(C)[C@H]1[C@H](O)[C@]3(O)OC2 | 2.91 | 2.42 | 0.95 | 0.88 | – | – | – | – | – | – | – | – | –
C=C1C(=O)[C@]23[C@H](O)[C@H]1CC[C@H]2[C@@]12CO[C@@]3(O)[C@@H](O)[C@@H]1C(C)(C)C[C@H]1O[C@H]12 | 5.74 | 5.77 | 5.37 | 1.59 | 21 | 7.74 | 8.81 | 11.2 | 13.7 | 21.6 | <1 | inactive | inactive
O=c1[nH]cc(F)c(=O)[nH]1 [FLUOROURACIL] | 3.12 | 2.25 | 1.75 | 3.54 | – | – | – | – | – | – | – | – | –
C=C1C(=O)[C@]23[C@H](OC(C)=O)[C@H]1CC[C@H]2[C@]12C=CCC(C)(C)[C@H]1[C@H](O)[C@]3(O)OC2 | 1.82 | 1.67 | 2.57 | 1.67 | – | – | – | – | – | – | – | – | –
C=C1C(=O)[C@]23[C@H](OC(=O)CCCCCCC)[C@H]1CC[C@H]2[C@]12C=CCC(C)(C)[C@H]1[C@H](O)[C@]3(O)OC2 | 2.71 | 4.34 | 2.44 | 3 | – | – | – | – | – | – | – | inactive | inactive
C=C1C(=O)[C@]23[C@H](O)[C@H]1CC[C@H]2[C@]12C=C[C@H](O)C(C)(C)[C@H]1[C@H](O)[C@]3(O)OC2 | 61.1 | 25.5 | 303 | 41.1 | – | – | – | – | – | – | – | – | –
C=C1C(=O)[C@]23[C@H](OC(=O)c4c(OC)cccc4OC)[C@H]1CC[C@H]2[C@]12C=CCC(C)(C)[C@H]1[C@H](O)[C@]3(O)OC2 | 21.2 | 45.3 | 12.5 | 6.85 | – | – | – | – | – | – | – | – | –
C=C1C(=O)[C@]23[C@H](OC(C)=O)[C@H]1CC[C@H]2[C@]12C=CC(=O)C(C)(C)[C@H]1[C@H](O)[C@]3(O)OC2 | 5.19 | 3.61 | 9.41 | 4.64 | – | – | – | – | – | – | – | – | –
C=C1C(=O)[C@]23[C@H](OC(=O)/C=C/c4cccc([N+](=O)[O-])c4)[C@H]1CC[C@H]2[C@]12C=CCC(C)(C)[C@H]1[C@H](O)[C@]3(O)OC2 | 2.47 | 1.77 | 1.37 | 0.58 | – | – | – | – | – | – | – | – | –
C=C1C(=O)[C@]23[C@H](OC(=O)/C=C/c4ccc(F)cc4)[C@H]1CC[C@H]2[C@]12C=CCC(C)(C)[C@H]1[C@H](O)[C@]3(O)OC2 | 5.11 | 2.58 | 2.51 | 1.34 | – | – | – | – | – | – | – | – | –
C=C1C(=O)[C@]23[C@H](OC(=O)c4ccc([N+](=O)[O-])cc4)[C@H]1CC[C@H]2[C@]12C=CCC(C)(C)[C@H]1[C@H](O)[C@]3(O)OC2 | 6.39 | 5.14 | 4.47 | 1.7 | – | – | – | – | – | – | – | – | –
C=C1C(=O)[C@]23[C@H](OC(=O)c4cccc(Cl)c4)[C@H]1CC[C@H]2[C@]12C=CCC(C)(C)[C@H]1[C@H](O)[C@]3(O)OC2 | 3.65 | 4.16 | 2.8 | 2.23 | – | – | – | – | – | – | – | – | –
C=C1C(=O)[C@]23[C@H](OC(=O)c4cc(C)ccc4C)[C@H]1CC[C@H]2[C@]12C=CCC(C)(C)[C@H]1[C@H](O)[C@]3(O)OC2 | 6.94 | 7.11 | 6.14 | 4.19 | – | – | – | – | – | – | – | – | –
C=C1C(=O)[C@]23[C@H](OC(=O)c4cccc(C)c4C)[C@H]1CC[C@H]2[C@]12C=CCC(C)(C)[C@H]1[C@H](O)[C@]3(O)OC2 | 3.78 | 2.33 | 3.58 | 1.68 | – | – | – | – | – | – | – | – | –
C=C1C(=O)[C@]23[C@H](O)[C@H]1CC[C@H]2[C@@]12CO[C@@]3(O)[C@@H](O)[C@@H]1C(C)(C)C[C@H](Cl)[C@H]2O | 3.18 | 1.69 | 3.43 | 2.3 | 6.54 | 5.92 | 8.8 | 49 | 6.96 | 5.98 | <1 | inactive | inactive
C=C1C(=O)[C@]23[C@H](OC(=O)c4cc(F)c(F)c(F)c4F)[C@H]1CC[C@H]2[C@]12C=CCC(C)(C)[C@H]1[C@H](O)[C@]3(O)OC2 | 1 | 1.58 | 2.11 | 1.83 | – | – | – | – | – | – | – | – | –
C=C1C(=O)[C@]23[C@H](OC(=O)CCCC)[C@H]1CC[C@H]2[C@]12C=CCC(C)(C)[C@H]1[C@H](O)[C@]3(O)OC2 | 6.19 | 6 | 2.49 | 1.74 | – | – | – | – | – | – | – | – | –
C=C1C(=O)[C@]23[C@H](OC(=O)c4ccccc4C(F)(F)F)[C@H]1CC[C@H]2[C@]12C=CCC(C)(C)[C@H]1[C@H](O)[C@]3(O)OC2 | 2.46 | 3.18 | 2.66 | 2.96 | – | – | – | – | – | – | – | – | –
C=C1C(=O)[C@]23[C@H](OC(=O)c4ccccc4C(F)(F)F)[C@H]1CC[C@H]2[C@]12C=CC(=O)C(C)(C)[C@H]1[C@H](O)[C@]3(O)OC2 | 3.61 | 2.93 | 3.84 | 2.61 | – | – | – | – | – | – | – | – | –
C=C1C(=O)[C@]23[C@H](OC(=O)c4ccc(Br)cc4)[C@H]1CC[C@H]2[C@]12C=CCC(C)(C)[C@H]1[C@H](O)[C@]3(O)OC2 | 2.01 | 1.06 | 0.14 | 0.33 | 5.82 | 3.24 | 5.31 | 4.73 | 5.35 | 6.05 | <1 | – | –
C=C1C(=O)[C@]23[C@H](OC(=O)c4ccnc(Cl)c4)[C@H]1CC[C@H]2[C@]12C=CC(=O)C(C)(C)[C@H]1[C@H](O)[C@]3(O)OC2 | 3.76 | 3.3 | 5.15 | 2.94 | – | – | – | – | – | – | – | – | –

— ChEMBL document CHEMBL3997810, “A Novel Potent Anticancer Compound Optimized from a Natural Oridonin Scaffold Induces Apoptosis and Cell Cycle Arrest through the Mitochondrial Pathway” (J Med Chem, 2017)
